According to article PMC3009390 (Chemical biology & drug design, 2010):

Assays:
[1] = tested on: CD58 protein on Caco-2 cells; assay: Fluorescence microscopy of binding to Caco-2 cells; assay type: cell-based, human; conditions: fixed Caco-2 cells, about 2 h incubation, magnification 20×
CD58 protein = assay: 1D NMR titration: binding of peptides to CD58 protein; conditions: pH 7.0, 90% H2O/10% D2O, 291 K, 700 MHz, protein:peptide 1:80
Outline: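 Recombinant CD58 extracellular domain was titrated in 10 µL aliquots into an NMR tube holding the test peptide. A 1D spectrum was recorded at each protein:peptide ratio from 1:1000 to 1:80 on a 700 MHz instrument at 291 K. Sample pH was set to 7.0 with NaOD in D2O. A control peptide was run the same way.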

RA = conditions: ref [41]; cited from earlier work

Molecule: O=C1OC2(c3ccc(O)cc3Oc3cc(O)ccc32)c2ccc(N=C=S)cc21 [FITC, Fluoresceineisothiocyanate]
- binding observed by fluorescence microscopy [1]: non-specific binding of FITC was observed

Molecule: KGKTDAISVKAI-NH2 [control peptide]
- binding to CD58 protein by 1D NMR (CD58 protein): does not bind to protein CD58
- change of peptide 1D NMR amide resonances on adding CD58 (CD58 protein): no indication of amide resonances

Molecule: QYMRADEADSTLR [CII-3]
- RA suppression activity (RA): does not exhibit any RA suppression activity
